From ChEMBL document CHEMBL4261550, “Triazolopyrimidines identified as reversible myeloperoxidase inhibitors” (Medchemcomm, 2017)
The source made the active and inactive calls. No cut-off for these calls is given here.

What was measured:
[1] = biological target: T1, Myeloperoxidase (Homo sapiens, UniProt P05164); experiment: Inhibition of human MPO assessed as reduction in enzyme-mediated chlorination by measuring reduction in HOCl formation preincubated for 10 mins followed by H2O2/NaCl addition and measured at 30 secs time interval for 5 mins by APF dye based fluorescence assay
T1 sequence (P05164 whole entry): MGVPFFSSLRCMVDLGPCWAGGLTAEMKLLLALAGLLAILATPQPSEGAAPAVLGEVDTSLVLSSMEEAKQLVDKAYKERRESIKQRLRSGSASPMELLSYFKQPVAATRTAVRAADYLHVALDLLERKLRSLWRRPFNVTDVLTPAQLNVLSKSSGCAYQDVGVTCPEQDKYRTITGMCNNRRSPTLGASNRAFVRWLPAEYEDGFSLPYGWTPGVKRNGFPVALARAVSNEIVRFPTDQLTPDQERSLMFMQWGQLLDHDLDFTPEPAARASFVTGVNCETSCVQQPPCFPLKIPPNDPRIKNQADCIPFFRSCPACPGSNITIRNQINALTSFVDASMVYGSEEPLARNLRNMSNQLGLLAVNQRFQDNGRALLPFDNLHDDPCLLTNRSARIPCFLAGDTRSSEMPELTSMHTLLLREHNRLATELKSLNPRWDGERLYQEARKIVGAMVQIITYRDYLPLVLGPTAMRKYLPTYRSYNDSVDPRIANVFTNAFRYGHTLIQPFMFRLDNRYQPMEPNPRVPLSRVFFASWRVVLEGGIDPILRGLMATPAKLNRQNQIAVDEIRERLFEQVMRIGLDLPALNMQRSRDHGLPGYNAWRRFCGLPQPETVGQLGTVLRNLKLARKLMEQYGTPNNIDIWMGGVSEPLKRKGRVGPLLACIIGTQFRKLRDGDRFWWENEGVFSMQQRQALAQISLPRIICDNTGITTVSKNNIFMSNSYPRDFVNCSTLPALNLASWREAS

[2] = biological target: T2, Myeloperoxidase (Homo sapiens) (UniProt P05164); experiment: Inhibition of human MPO assessed as reduction in enzyme-mediated chlorination by measuring reduction in HOCl formation at 10 uM preincubated for 10 mins followed by H2O2/NaCl addition and measured at 30 secs time interval for 5 mins by APF dye based fluorescence assay relative to control
T2 sequence (whole entry): T1 sequence (P05164 whole entry)
Procedure, shortened: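 HTS APF chlorination, 1536-well: 1.75 nM human MPO with 20 μM H2O2 final, compound 10 μM final, preincubated 10 min; APF reagent added, fluorescence 485/535 nm read every 30 s for 5 min; slope normalized to DMSO (0%) and no-MPO wells (100% inhibition).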

[3] = Hypochlorus scavenging activity at 10 uM in presence of sodium hypochlorite after 15 mins by APF dye based fluorescence assay relative to control; format: functional
Procedure, shortened: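 NaOCl-scavenger counterscreen in 1536-well format: 50 μM NaOCl in place of MPO with APF reagent, compound 10 μM final; fluorescence intensity read after 15 min incubation; ≥20% loss of fluorescence flagged as interference.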

[4] = biological target: T1, Myeloperoxidase; experiment: Inhibition of human MPO assessed as reduction in enzyme-mediated chlorination by measuring reduction in HOCl formation in presence of H2O2/NaCl measured at 30 secs time interval for 5 mins by APF dye based fluorescence assay
[5] = biological target: T1, Myeloperoxidase; experiment: Inhibition of human MPO peroxidase activity in presence of H2O2 measured at 30 secs time interval for 5 mins by amplex red reagent based fluorescence assay
[6] = Redox activity assessed as conversion of resazurin reagent to resorufin at 10 uM after 30 mins by fluorescence assay relative to control; format: physicochemical; conditions: 0.5 h
Procedure, shortened: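 Redox counterscreen: compound 10 μM final incubated with 5 μM resazurin reagent (final) 30 min; fluorescence intensity read; normalized to a reactive styrylpyrimidotriazinedione standard at 10 μM as 100%.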

[7] = biological target: T2, Myeloperoxidase (Homo sapiens); experiment: Substrate activity at human MPO assessed as reversion of enzyme to resting state at 80 uM in presence of H2O2 by stopped flow assay
Procedure, shortened: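 Stopped-flow at 25 °C: syringe 1 with 2 μM MPO and 5 μM H2O2 in phosphate buffer, syringe 2 with inhibitor and 5 μM H2O2; equal volumes rapidly mixed, spectra acquired in PDA mode to follow several MPO species; representative of numerous replicates.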

[8] = biological target: T2, Myeloperoxidase (Homo sapiens); experiment: Irreversible inhibition of human MPO peroxidase activity at 20 nM preincubated for up to 30 mins followed by H2O2 addition and 2 to 10 times compound dilution measured at 30 secs time interval for 5 mins by amplex red reagent based fluorescence assay
Procedure, shortened: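 MPO (20 nM, phosphate buffer) was preincubated with inhibitor and 100 nM H2O2 for 2, 10, 20 and 30 min. Inhibitor was at 5x–10x the Amplex Red IC50 when that IC50 was > 1 μM, or 2–10x the enzyme concentration when it was < 1 μM. Controls were peroxide with 0.2% DMSO, and 4-hydroxybenzoic acid hydrazide. Unbound inhibitor was removed on a G50 spin column. Flow-through was assayed by Amplex Red, and the initial rate gave % activity remaining versus control. Runs were repeated with 100 mM NaCl and 150 μM L-methionine.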

[9] = biological target: T2, Myeloperoxidase (Homo sapiens); experiment: Ratio of IC50 for human MPO chlorination preincubated for 10 mins to IC50 for human MPO chlorination without preincubation
[10] = biological target: T3, Thyroid peroxidase (Homo sapiens, UniProt P07202); experiment: Inhibition of recombinant human C-terminal His6-tagged TPO (15 to 839 residues) expressed in baculovirus infected insect cells assessed as reduction in H2O2-catalyzed 3,5-iodo tyrosine formation using 3-iodotyrosine and potassium iodide preincubated for 10 mins followed by 3,5-iodo tyrosine/potassium iodide/H2O2 addition and measured after 15 mins
T3 sequence (P07202 whole entry): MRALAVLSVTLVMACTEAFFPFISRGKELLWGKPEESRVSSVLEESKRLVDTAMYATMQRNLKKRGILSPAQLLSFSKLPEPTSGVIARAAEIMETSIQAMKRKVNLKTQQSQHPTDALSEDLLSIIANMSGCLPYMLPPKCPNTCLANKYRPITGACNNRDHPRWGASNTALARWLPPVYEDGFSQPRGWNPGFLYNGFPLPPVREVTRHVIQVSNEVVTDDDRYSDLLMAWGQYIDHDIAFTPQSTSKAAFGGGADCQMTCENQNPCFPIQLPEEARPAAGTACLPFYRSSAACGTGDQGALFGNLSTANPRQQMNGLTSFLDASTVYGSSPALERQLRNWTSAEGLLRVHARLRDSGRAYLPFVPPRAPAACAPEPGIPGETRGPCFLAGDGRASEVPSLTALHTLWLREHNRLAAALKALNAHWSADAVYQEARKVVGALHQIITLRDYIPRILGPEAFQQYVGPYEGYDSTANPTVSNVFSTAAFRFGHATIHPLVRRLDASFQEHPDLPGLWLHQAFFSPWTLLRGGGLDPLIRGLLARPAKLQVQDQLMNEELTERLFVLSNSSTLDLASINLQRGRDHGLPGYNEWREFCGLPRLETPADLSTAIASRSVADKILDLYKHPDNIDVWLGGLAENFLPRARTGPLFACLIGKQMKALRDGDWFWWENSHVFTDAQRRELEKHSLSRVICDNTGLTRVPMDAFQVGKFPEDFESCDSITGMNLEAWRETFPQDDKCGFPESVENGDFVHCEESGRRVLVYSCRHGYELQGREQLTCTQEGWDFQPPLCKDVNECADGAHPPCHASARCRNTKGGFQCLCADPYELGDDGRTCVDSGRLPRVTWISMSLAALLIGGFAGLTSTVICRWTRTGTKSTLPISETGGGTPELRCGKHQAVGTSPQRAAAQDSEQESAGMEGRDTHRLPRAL
Procedure, shortened: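 TPO residues 15–839 with C-terminal His6, baculovirus/T. ni expressed, purified by Ni affinity, anion exchange and size exclusion; 4.0 nM in 100 mM KPi pH 7.4, 10 min rt preincubation with inhibitor; then 400 μM KI/240 μM 3-iodotyrosine mix and 20 μM H2O2 (added solutions); 3,5-iodotyrosine formation monitored.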

[11] = biological target: T1, Myeloperoxidase; experiment: Inhibition of MPO in human neutrophils assessed as reduction in PMA-stimulated HOCl production incubated for 3 mins and measured for 25 mins by luminol reagent based luminescence assay
Procedure, shortened: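 Neutrophils from healthy donors isolated by dextran sedimentation then Ficoll-Paque, resuspended in HBSS; 1.106 cells/mL stimulated with 100 nM PMA; inhibitor 22 μM down to 1 nM (1:3, 10 doses) in 10% ethanol/50% PEG/40% water, 3 min at rt; luminol 100 μM final, read 25 min at 37 °C; rate taken from initial linear region.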

| Compound | IC50 [1] | other results |
| --- | --- | --- |
| Nc1nc(OCc2ccccc2F)c2nn[nH]c2n1 | 0.078 µM | – |
| N[C@@H](Cc1c[nH]c2ccccc12)C(=O)OCc1ccccc1 | 0.2 µM | inhibition [2]: 30%; Activity [3]: < 20%; IC50 [4]: 0.11 µM; IC50 [5]: > 13 µM; Activity [6]: Not Active; Activity [7]: Active |
| CCNc1nc(OCc2ccccc2)c2nn[nH]c2n1 | 2.9 µM | – |
| Nc1nc(OCc2cccc(OC(F)F)c2)c2nn[nH]c2n1 | 0.2 µM | – |
| Cc1ccc(COc2nc(N)nc3[nH]nnc23)cc1 | 0.51 µM | – |
| c1ccc(COc2ncnc3[nH]nnc23)cc1 | > 13 µM | – |
| Nc1nc(OCc2ccccc2Cl)c2nn[nH]c2n1 | 0.18 µM | – |
| NNC(=O)c1ccc(O)cc1 | – | inhibition [8]: Active |
| COc1cccc(COc2nc(N)nc3[nH]nnc23)c1 | 0.49 µM | – |
| Nc1nc(OCc2ccccc2)c2[nH]c(O)nc2n1 | > 13 µM | – |
| Cc1ccccc1COc1nc(N)nc2[nH]nnc12 | 0.47 µM | – |
| Nc1nc(OCCc2ccccc2)c2nn[nH]c2n1 | 0.63 µM | – |
| Nc1nc(OCc2ccccc2)c2[nH]cnc2n1 [6-O-BENZYLGUANINE] | > 13 µM | – |
| Nc1nc(OCc2ccccc2)c2cn[nH]c2n1 | > 13 µM | – |
| Cn1nnc2c(OCc3ccccc3)nc(N)nc21 | > 13 µM | – |
| O=c1[nH]c(=S)n(C[C@H]2CCCO2)c2nc[nH]c12 | 0.009 µM | inhibition [2]: 30%; Activity [3]: < 20%; IC50 [4]: 0.056 µM; IC50 [5]: 0.012 µM; Activity [6]: Not Active; Ratio IC50 [9]: 6; IC50 [10]: 3.9 µM; IC50 [11]: 1 µM |
| Oc1nc(OCc2ccccc2)c2nn[nH]c2n1 | > 13 µM | – |
| Nc1nc(OCc2cccc(Cl)c2)c2nn[nH]c2n1 | 0.2 µM | – |
| Nc1nc(OCc2cccc(F)c2)c2nn[nH]c2n1 | 0.04 µM | – |
| Nc1nc(Oc2ccccc2)c2nn[nH]c2n1 | > 13 µM | – |
| Nc1nc(OCc2ccc(F)cc2)c2nn[nH]c2n1 | 0.047 µM | – |
| Nc1nc(OCc2ccc(C(F)(F)F)cc2)c2nn[nH]c2n1 | 0.14 µM | – |
